The source of these data is ChEMBL document CHEMBL1121487, “Fluorinated pyrimidine nucleosides. 4. Synthesis and antitumor testing of a series of 2',5'-dideoxy- and 2',3',5'-trideoxynucleosides of 5-fluorouracil” (1980).

The nature of test [1]: Antitumor activity against sarcoma 180J infected mice was evaluated as ratio of number of survivors to the number of 8 tested animals at dose 200 mg/kg, ip; 8/8. Format: functional. The essentials: (§1)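 Mice bearing sarcoma 180J were dosed intraperitoneally eight times (mg/kg per dose, ×8). Read-outs were percent reduction in tumor growth and the number of mice surviving out of the number tested at each dose level. Mouse deaths were taken as toxicity.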

Test [2] has as its system Sarcoma-180. Nature of the test: Percent reduction against sarcoma 180J tumor growth in mice when administered intraperitoneally at dose 200 mg/kg. Conditions: route intraperitoneal. Format: functional, Mus musculus. A digest of the protocol: (§2)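 Sarcoma 180J tumor model in mice, with eight intraperitoneal doses per schedule (mg/kg ip × 8). Read-out is percent reduction in tumor growth. Toxicity was tracked as the number of surviving mice out of the number tested, with group sizes of 8 to 24 mice.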

The subject of test [3] is Sarcoma-180. Nature of the test: Percent reduction against sarcoma 180J tumor growth in mice when administered intraperitoneally at dose 100 mg/kg. It is filed as functional, Mus musculus. Particulars: route intraperitoneal. The essentials:
as §2

Test [4] in a line: Antitumor activity against sarcoma 180J infected mice was evaluated as ratio of number of survivors to the number of tested animals at dose 100 mg/kg, ip; 7/8. It is filed as functional. A digest of the protocol: as §1
A short description of test [5]: Antitumor activity against sarcoma 180J infected mice was evaluated as ratio of number of survivors to the number of tested animals at dose 200 mg/kg, ip; 12/16. It is filed as functional. A digest of the protocol: as §1
Test [6] in a line: Antitumor activity against sarcoma 180J infected mice was evaluated as ratio of number of survivors to the number of tested animals at dose 12.5 mg/kg, ip; 8/8. Format: functional. A digest of the protocol: as §1
The nature of test [7]: Antitumor activity against sarcoma 180J infected mice was evaluated as ratio of number of survivors to the number of tested animals at dose 200 mg/kg, ip; 11/16. It is filed as functional. The essentials: as §1
For test [8], the system named is Sarcoma-180. Nature of the test: (§3) Percent reduction against sarcoma 180J tumor growth in mice when administered intraperitoneally at dose 25 mg/kg. Format: functional, Mus musculus. Conditions: route intraperitoneal. The essentials: as §2
Test [9] in a line: Antitumor activity against sarcoma 180J infected mice was evaluated as ratio of number of survivors to the number of tested animals at dose 100 mg/kg, ip; 18/24. It is filed as functional. A digest of the protocol: as §1
Test [10] concerns Sarcoma-180. Nature of the test: Percent reduction against sarcoma 180J tumor growth in mice when administered intraperitoneally at dose 12.5 mg/kg. Format: functional, Mus musculus. Particulars: route intraperitoneal. The essentials:
as §2

The test system of test [11] is Sarcoma-180. Nature of the test: Percent reduction against sarcoma 180J tumor growth in mice when administered intraperitoneally at dose 50 mg/kg. Format: functional, Mus musculus. Particulars: route intraperitoneal. A digest of the protocol: as §2
Test [12] is described as follows: Antitumor activity against sarcoma 180J infected mice was evaluated as ratio of number of survivors to the number of tested animals at dose 25 mg/kg, ip; 16/16. It is filed as functional. The essentials: as §1
Test [13] is described as follows: Antitumor activity against sarcoma 180J infected mice was evaluated as ratio of number of survivors to the number of tested animals at dose 50 mg/kg, ip; 16/16. It is filed as functional. A digest of the protocol: as §1
Test [14] in a line: Antitumor activity against sarcoma 180J infected mice was evaluated as ratio of number of survivors to the number of tested animals at dose 100 mg/kg, ip; 15/16. Format: functional. A digest of the protocol:
as §1

A short description of test [15]: Antitumor activity against sarcoma 180J infected mice was evaluated as ratio of number of survivors to the number of tested animals at dose 200 mg/kg, ip; 15/16.
The nature of test [16]: Antitumor activity against sarcoma 180J infected mice was evaluated as ratio of number of survivors to the number of tested animals at dose 200 mg/kg, ip; 8/8. Format: functional. A digest of the protocol: as §1
A short description of test [17]: as §3. Format: functional, Mus musculus. Conditions: route intraperitoneal. A digest of the protocol: as §1
Test [18] is described as follows: Antitumor activity against sarcoma 180J infected mice was evaluated as ratio of number of survivors to the number of tested animals at dose 25 mg/kg, ip; 22/22. Format: functional. The essentials: as §1
Test [19] deals with Sarcoma-180. Nature of the test: Percent reduction against sarcoma 180J tumor growth in mice when administered intraperitoneally at dose 40 mg/kg. Conditions: route intraperitoneal. It is filed as functional, Mus musculus. A digest of the protocol:
as §1

Test [20] can be described thus: Antitumor activity against sarcoma 180J infected mice was evaluated as ratio of number of survivors to the number of tested animals at dose 40 mg/kg, ip; 17/24. Format: functional. A digest of the protocol: as §1

For `C[C@H]1O[C@@H]2C[C@H]1Oc1ncc(F)c(=O)n12`, the Ratio in test [1] stood at 8. In the test with Sarcoma-180 [2], this compound gave a Reduction of 28%.
As for `CC1CC[C@H](n2cc(F)c(=O)[nH]c2=O)O1` (stereo partly drawn), the Reduction in the test with Sarcoma-180 [3] was 35%; in the test with Sarcoma-180 [2], 81%. For the same compound, the figures for the Ratio in [4] and in test [5] were 7 and 12, respectively.
Regarding `O=c1[nH]c(=O)n([C@H]2C[C@H](O)[C@@H](CO)O2)cc1F` [FLOXURIDINE], the Ratio is 8 in test [6]; 11 in [7]; 18 in [9]; 16 in test [12]; 16 in test [13]. The Reduction was 61% with Sarcoma-180 [8]; 93% in the test with Sarcoma-180 [3]; 26% with Sarcoma-180 [10]; 85% in the test with Sarcoma-180 [11]; 93% with Sarcoma-180 [2].
Regarding `O=c1[nH]c(=O)n(C2CCCO2)cc1F` (stereo not drawn) [TEGAFUR], the Reduction in the test with Sarcoma-180 [3] came out at 46%; with Sarcoma-180 [2], 81%. In addition, the Ratio in test [5] is on record as 12; in [14], 15.
On to `C[C@H]1O[C@@H](n2cc(F)c(=O)[nH]c2=O)C[C@@H]1O`, for which the Ratio in test [15] came to 15. For the same compound, the Reduction in the test with Sarcoma-180 [2] was 0%.
Regarding `C[C@H]1O[C@@H](n2cc(F)c(=O)[nH]c2=O)C[C@H]1O`, in [16], the Ratio is on record as 8. The same compound showed a Reduction in the test with Sarcoma-180 [2] of 6%.
Take `O=c1[nH]cc(F)c(=O)[nH]1` [FLUOROURACIL]: the Reduction in [17] was determined as 38%; with Sarcoma-180 [19] it was 87%. For the same compound, the Ratio in test [18] came to 22; in test [20], 17.
